From ChEMBL document CHEMBL1772954, “Antifungal, cytotoxic and SAR studies of a series of N-alkyl, N-aryl and N-alkylphenyl-1,4-pyrrolediones and related compounds” (Bioorg Med Chem, 2011)
≈ marks a conversion by molar mass, not a printed value.

Tests used:
Aspergillus fumigatus = experiment: Antifungal activity against Aspergillus fumigatus ATCC 26934; assay type: functional
Method in brief: (§1)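 Broth microdilution per CLSI M38-A2 in RPMI-1640 with MOPS at pH 7.0. Inoculum 1-5 × 10^3 CFU/mL, with twofold compound dilutions spanning 250-0.24 µg/ml (final DMSO <1%). Plates incubated at 35 °C, moist and dark, and read when the control fungus had grown. MIC is total growth inhibition. MFC comes from subculturing clear wells in duplicate onto SDA.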

MCF7 = experiment: Cytotoxicity against human MCF7 cells assessed as cell growth after 2 days by sulforhodamine B assay; assay type: functional; conditions: MCF7, 48 h
Method in brief: (§2)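 NCI cell lines were run by the Monks method: cells were plated with compounds from DMSO stocks and incubated 2 days at 37 °C in 5% CO2, in duplicate. Cells were fixed with cold TCA, stained with 0.4% SRB, and the bound dye was solubilized in 10 mM tris-base and read at 515 nm. The zero-day control was subtracted, and GI50 was taken from the curves.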

Nannizzia gypsea = experiment: Antifungal activity against Microsporum gypseum C 115 2000; assay type: functional
Method in brief: (§3)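 Dermatophytes tested by CLSI M38-A2 microdilution in MOPS-buffered RPMI-1640 at pH 7.0. Inoculum 1-5 × 10^3 CFU/mL; compounds 250 to 0.24 µg/ml in twofold steps, final DMSO <1%. Incubated at 28 °C in a moist, dark chamber and read according to control growth. MIC is the lowest concentration with complete inhibition. MFC is the lowest concentration with no growth after duplicate subculture on SDA.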

Candida albicans = experiment: Antifungal activity against Candida albicans ATCC 10213; assay type: functional
Method in brief: (§4)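 CLSI M27-A3 broth microdilution in RPMI-1640 buffered to pH 7.0 with MOPS. Inoculum 1-5 × 10^3 CFU/mL. Compound twofold dilutions from 250 to 0.24 µg/ml, final DMSO <1%. Incubated at 35 °C in a moist, dark chamber and read at 48 h. MIC is the lowest concentration giving total growth inhibition. For MFC, 5 µL from clear wells was plated in duplicate on SDA; MFC is the lowest concentration with no growth.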

Saccharomyces cerevisiae = experiment: Antifungal activity against Saccharomyces cerevisiae ATCC 9763; assay type: functional; method in brief: as §4
Aspergillus flavus = experiment: Antifungal activity against Aspergillus flavus ATCC 9170; assay type: functional; method in brief: as §1
Candida tropicalis = experiment: Antifungal activity against Candida tropicalis C 131 2000; assay type: functional; method in brief: as §4
SF-268 = experiment: Cytotoxicity against human SF268 cells assessed as cell growth after 2 days by sulforhodamine B assay; assay type: functional; conditions: SF-268, 48 h; method in brief: as §2
NCI-H460 = experiment: Cytotoxicity against human H460 cells assessed as cell growth after 2 days by sulforhodamine B assay; assay type: functional; conditions: NCI-H460, 48 h; method in brief: as §2
Aspergillus niger = experiment: Antifungal activity against Aspergillus niger ATCC 9029; assay type: functional; method in brief: as §1
[1] = system: Trichophyton mentagrophytes; experiment: Antifungal activity against Trichophyton mentagrophytes ATCC 9972; assay type: functional; method in brief: as §3
[2] = Cytotoxicity against human erythrocytes assessed as hemolysis by spectrometric analysis; assay type: cell-based, Erythrocyte
Method in brief: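 Human heparinized red blood cells were washed in PBS at pH 7.0 and suspended at 4% in sterile 5% glucose. Compounds from DMSO stocks were diluted in 5% glucose to final concentrations of 250 to 0.24 µg/ml and incubated with the cells at 37 °C. Released hemoglobin was read at 540 nm. HC50 is the concentration giving 50% lysis relative to the drug-free value.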

Cryptococcus neoformans = experiment: Antifungal activity against Cryptococcus neoformans ATCC 32264; assay type: functional; method in brief: as §4
Trichophyton rubrum = experiment: Antifungal activity against Trichophyton rubrum C 113 2000; assay type: functional; method in brief: as §3

Row | SMILES | MIC (Aspergillus fumigatus) | MIC (Nannizzia gypsea) | MIC (Candida albicans) | MIC (Saccharomyces cerevisiae) | MIC (Aspergillus flavus) | MIC (Candida tropicalis) | MIC (Aspergillus niger) | MIC [1] | MFC (Aspergillus fumigatus) | GI50 (MCF7) | MFC (Nannizzia gypsea) | MFC (Candida albicans) | MFC (Saccharomyces cerevisiae) | MFC (Aspergillus flavus) | MFC (Candida tropicalis) | GI50 (SF-268) | GI50 (NCI-H460) | MFC (Aspergillus niger) | MFC [1] | HC50 [2] | other results
1 | COc1ccc(N2C(=O)C=CC2=O)cc1 | 62.5 µg/mL (≈ 308 µM) | 3.9 µg/mL (≈ 19.2 µM) | 62.5 µg/mL (≈ 308 µM) | 31.2 µg/mL (≈ 154 µM) | 62.5 µg/mL (≈ 308 µM) | 62.5 µg/mL (≈ 308 µM) | 31.2 µg/mL (≈ 154 µM) | 3.9 µg/mL (≈ 19.2 µM) | 125 µg/mL (≈ 615 µM) | > 10 µg/mL | 7.81 µg/mL (≈ 38.4 µM) | 125 µg/mL (≈ 615 µM) | 62.5 µg/mL (≈ 308 µM) | 125 µg/mL (≈ 615 µM) | 125 µg/mL (≈ 615 µM) | > 10 µg/mL | > 10 µg/mL | 62.5 µg/mL (≈ 308 µM) | 7.81 µg/mL (≈ 38.4 µM) | > 250 µg/mL | MFC (Cryptococcus neoformans): 15.6 µg/mL (≈ 76.9 µM); MIC (Cryptococcus neoformans): 15.6 µg/mL (≈ 76.9 µM); MFC (Trichophyton rubrum): 3.9 µg/mL (≈ 19.2 µM); MIC (Trichophyton rubrum): 3.9 µg/mL (≈ 19.2 µM)
2 | O=C1C(Cl)=C(Cl)C(=O)N1CCCCc1ccccc1 | 31.2 µg/mL (≈ 105 µM) | 15.6 µg/mL (≈ 52.4 µM) | 7.81 µg/mL (≈ 26.2 µM) | 3.9 µg/mL (≈ 13.1 µM) | 15.6 µg/mL (≈ 52.4 µM) | 7.81 µg/mL (≈ 26.2 µM) | 15.6 µg/mL (≈ 52.4 µM) | 3.9 µg/mL (≈ 13.1 µM) | 62.5 µg/mL (≈ 210 µM) | > 10 µg/mL | 31.2 µg/mL (≈ 105 µM) | 15.6 µg/mL (≈ 52.4 µM) | 7.81 µg/mL (≈ 26.2 µM) | 31.2 µg/mL (≈ 105 µM) | 15.6 µg/mL (≈ 52.4 µM) | > 10 µg/mL | > 10 µg/mL | 15.6 µg/mL (≈ 52.4 µM) | 7.81 µg/mL (≈ 26.2 µM) | > 250 µg/mL | MFC (Cryptococcus neoformans): 3.9 µg/mL (≈ 13.1 µM); MIC (Cryptococcus neoformans): 3.9 µg/mL (≈ 13.1 µM); MFC (Trichophyton rubrum): 7.81 µg/mL (≈ 26.2 µM); MIC (Trichophyton rubrum): 3.9 µg/mL (≈ 13.1 µM)
3 | COc1ccc(N2C(=O)C=CC2=O)cc1OC | 62.5 µg/mL (≈ 268 µM) | 3.9 µg/mL (≈ 16.7 µM) | 31.2 µg/mL (≈ 134 µM) | 7.81 µg/mL (≈ 33.5 µM) | 62.5 µg/mL (≈ 268 µM) | 15.6 µg/mL (≈ 67 µM) | 62.5 µg/mL (≈ 268 µM) | 3.9 µg/mL (≈ 16.7 µM) | 125 µg/mL (≈ 536 µM) | > 10 µg/mL | 7.81 µg/mL (≈ 33.5 µM) | 62.5 µg/mL (≈ 268 µM) | 15.6 µg/mL (≈ 67 µM) | 125 µg/mL (≈ 536 µM) | 15.6 µg/mL (≈ 67 µM) | > 10 µg/mL | > 10 µg/mL | 125 µg/mL (≈ 536 µM) | 7.81 µg/mL (≈ 33.5 µM) | > 250 µg/mL | MFC (Cryptococcus neoformans): 15.6 µg/mL (≈ 67 µM); MIC (Cryptococcus neoformans): 7.81 µg/mL (≈ 33.5 µM); MFC (Trichophyton rubrum): 7.81 µg/mL (≈ 33.5 µM); MIC (Trichophyton rubrum): 3.9 µg/mL (≈ 16.7 µM)

The remaining compounds from weak to strong by MIC (Aspergillus fumigatus), led by results:

Row | MIC (Aspergillus fumigatus) | MIC (Nannizzia gypsea) | MIC (Candida albicans) | MIC (Saccharomyces cerevisiae) | MIC (Aspergillus flavus) | MIC (Candida tropicalis) | MIC (Aspergillus niger) | MIC [1] | SMILES | MFC (Aspergillus fumigatus) | GI50 (MCF7) | MFC (Nannizzia gypsea) | MFC (Candida albicans) | MFC (Saccharomyces cerevisiae) | MFC (Aspergillus flavus) | MFC (Candida tropicalis) | GI50 (SF-268) | GI50 (NCI-H460) | MFC (Aspergillus niger) | MFC [1] | HC50 [2] | other results
4 | 31.2 µg/mL (≈ 154 µM) | 3.9 µg/mL (≈ 19.2 µM) | 15.6 µg/mL (≈ 76.9 µM) | 3.9 µg/mL (≈ 19.2 µM) | 31.2 µg/mL (≈ 154 µM) | 15.6 µg/mL (≈ 76.9 µM) | 31.2 µg/mL (≈ 154 µM) | 1.95 µg/mL (≈ 9.6 µM) | COc1cccc(N2C(=O)C=CC2=O)c1 | 62.5 µg/mL (≈ 308 µM) | > 10 µg/mL | 7.81 µg/mL (≈ 38.4 µM) | 62.5 µg/mL (≈ 308 µM) | 7.81 µg/mL (≈ 38.4 µM) | 62.5 µg/mL (≈ 308 µM) | 62.5 µg/mL (≈ 308 µM) | > 10 µg/mL | > 10 µg/mL | 62.5 µg/mL (≈ 308 µM) | 3.9 µg/mL (≈ 19.2 µM) | > 250 µg/mL | MFC (Cryptococcus neoformans): 7.81 µg/mL (≈ 38.4 µM); MIC (Cryptococcus neoformans): 3.9 µg/mL (≈ 19.2 µM); MFC (Trichophyton rubrum): 3.9 µg/mL (≈ 19.2 µM); MIC (Trichophyton rubrum): 1.95 µg/mL (≈ 9.6 µM)
5 | 31.2 µg/mL (≈ 134 µM) | 3.9 µg/mL (≈ 16.7 µM) | 15.6 µg/mL (≈ 67 µM) | 7.81 µg/mL (≈ 33.5 µM) | 62.5 µg/mL (≈ 268 µM) | 15.6 µg/mL (≈ 67 µM) | 15.6 µg/mL (≈ 67 µM) | 3.9 µg/mL (≈ 16.7 µM) | COc1ccc(N2C(=O)C=CC2=O)c(OC)c1 | 62.5 µg/mL (≈ 268 µM) | > 10 µg/mL | 7.81 µg/mL (≈ 33.5 µM) | 15.6 µg/mL (≈ 67 µM) | 7.81 µg/mL (≈ 33.5 µM) | 125 µg/mL (≈ 536 µM) | 15.6 µg/mL (≈ 67 µM) | > 10 µg/mL | > 10 µg/mL | 62.5 µg/mL (≈ 268 µM) | 3.9 µg/mL (≈ 16.7 µM) | > 250 µg/mL | MFC (Cryptococcus neoformans): 7.81 µg/mL (≈ 33.5 µM); MIC (Cryptococcus neoformans): 7.81 µg/mL (≈ 33.5 µM); MFC (Trichophyton rubrum): 7.81 µg/mL (≈ 33.5 µM); MIC (Trichophyton rubrum): 3.9 µg/mL (≈ 16.7 µM)
6 | 15.6 µg/mL (≈ 112 µM) | 3.9 µg/mL (≈ 28 µM) | 62.5 µg/mL (≈ 449 µM) | 15.6 µg/mL (≈ 112 µM) | 15.6 µg/mL (≈ 112 µM) | 62.5 µg/mL (≈ 449 µM) | 15.6 µg/mL (≈ 112 µM) | 7.81 µg/mL (≈ 56.1 µM) | CCCN1C(=O)C=CC1=O | 31.2 µg/mL (≈ 225 µM) | > 10 µg/mL | 7.81 µg/mL (≈ 56.1 µM) | 125 µg/mL (≈ 898 µM) | 31.2 µg/mL (≈ 225 µM) | 15.6 µg/mL (≈ 112 µM) | 125 µg/mL (≈ 898 µM) | > 10 µg/mL | > 10 µg/mL | 15.6 µg/mL (≈ 112 µM) | 7.81 µg/mL (≈ 56.1 µM) | > 250 µg/mL | MFC (Cryptococcus neoformans): 15.6 µg/mL (≈ 112 µM); MIC (Cryptococcus neoformans): 7.81 µg/mL (≈ 56.1 µM); MFC (Trichophyton rubrum): 7.81 µg/mL (≈ 56.1 µM); MIC (Trichophyton rubrum): 3.9 µg/mL (≈ 28 µM)
